Assay results published in ChEMBL document CHEMBL1255404, “Spread of OXA-48-encoding plasmid in Turkey and beyond” (2010).
In brackets after ≈: the same amount, converted by molar mass.

How the values were obtained:
Format in all cases: functional
[1] = tested on: Escherichia coli; experiment: Antimicrobial activity against Escherichia coli isolate J53 harboring pI-2 containing beta-lactamase OXA-48 located within transposon Tn1999.2 by Etest method
Summary of the method: (§1)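 β-Lactam MICs read with Etest strips. Strains are E. coli J53 recipient and J53 transconjugants carrying OXA-48-positive plasmids recovered from clinical enterobacterial isolates.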

[2] = tested on: Escherichia coli; experiment: Antimicrobial activity against Escherichia coli isolate J53 harboring pA-1 containing beta-lactamase OXA-48 located within transposon Tn1999 by Etest method; summary of the method: as §1
[3] = tested on: Klebsiella pneumoniae; experiment: Antimicrobial activity against Klebsiella pneumoniae isolate KpBIC expressing beta-lactamase OXA-48 by Etest method
Summary of the method: (§2)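 MICs of β-lactams read from Etest strips. The test organisms are carbapenem-resistant, OXA-48-positive clinical Enterobacteriaceae isolates recovered from Turkey, Lebanon, Egypt, France and Belgium.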

[4] = tested on: Escherichia coli; experiment: Antimicrobial activity against Escherichia coli isolate J53 harboring pEcA containing beta-lactamase OXA-48 located within transposon Tn1999.2 by Etest method; summary of the method: as §1
[5] = tested on: Klebsiella pneumoniae; experiment: Antimicrobial activity against Klebsiella pneumoniae isolate Kp5A expressing beta-lactamase OXA-48 and SHV-5 by Etest method
[6] = tested on: Klebsiella pneumoniae; experiment: Antimicrobial activity against Klebsiella pneumoniae isolate KpBEL expressing beta-lactamase OXA-48 by Etest method; summary of the method: as §2
[7] = tested on: Klebsiella pneumoniae; experiment: Antimicrobial activity against Klebsiella pneumoniae isolate KpB expressing OXA-48 and CTX-M-15 by Etest method
[8] = tested on: Citrobacter freundii; experiment: Antimicrobial activity against Citrobacter freundii isolate expressing beta-lactamase OXA-48 by Etest method
[9] = tested on: Escherichia coli; experiment: Antimicrobial activity against Escherichia coli isolate J53 by Etest method; summary of the method: as §1
[10] = tested on: Klebsiella pneumoniae; experiment: Antimicrobial activity against Klebsiella pneumoniae isolate KpE expressing beta-lactamase OXA-48 and CTX-M-15 by Etest method
[11] = tested on: Enterobacter cloacae; experiment: Antimicrobial activity against Enterobacter cloacae isolate 1 expressing beta-lactamase OXA-48 and SHV-5 by Etest method
[12] = tested on: Escherichia coli; experiment: Antimicrobial activity against Escherichia coli isolate A expressing beta-lactamase OXA-48 and TEM-150 by Etest method
[13] = tested on: Escherichia coli; experiment: Antimicrobial activity against Escherichia coli isolate J53 harboring pEnc1 containing beta-lactamase OXA-48 located within transposon Tn1999 by Etest method; summary of the method: as §1
[14] = tested on: Klebsiella pneumoniae; experiment: Antimicrobial activity against Klebsiella pneumoniae isolate KpI-1 expressing beta-lactamase OXA-48 and CTX-M-15 by Etest method
[15] = tested on: Escherichia coli; experiment: Antimicrobial activity against Escherichia coli isolate J53 harboring p3A containing beta-lactamase OXA-48 located within transposon Tn1999 by Etest method; summary of the method: as §1
[16] = tested on: Escherichia coli; experiment: Antimicrobial activity against Escherichia coli isolate J53 harboring p5A containing beta-lactamase OXA-48 located within transposon Tn1999 by Etest method; summary of the method: as §1
[17] = tested on: Escherichia coli; experiment: Antimicrobial activity against Escherichia coli isolate J53 harboring p4A containing beta-lactamase OXA-48 located within transposon Tn1999 by Etest method; summary of the method: as §1
[18] = tested on: Providencia rettgeri; experiment: Antimicrobial activity against Providencia rettgeri isolate expressing beta-lactamase OXA-48 and TEM-101 by Etest method
[19] = tested on: Escherichia coli; experiment: Antimicrobial activity against Escherichia coli isolate TOP10 harboring pBIC containing beta-lactamase OXA-48 located within transposon Tn1999.2 by Etest method
Summary of the method: (§3)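 β-Lactam MICs read with Etest strips. Strains are E. coli TOP10 host and TOP10 transformants made with plasmid DNA extract when conjugation failed. Transformants were selected on LB agar with ticarcillin 50 μg/ml.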

[20] = tested on: Escherichia coli; experiment: Antimicrobial activity against Escherichia coli isolate TOP10 by Etest method; summary of the method: as §3
[21] = tested on: Escherichia coli; experiment: Antimicrobial activity against Escherichia coli isolate J53 harboring pBb containing beta-lactamase OXA-48 located within transposon Tn1999.2 by Etest method; summary of the method: as §1
[22] = tested on: Klebsiella pneumoniae; experiment: Antimicrobial activity against Klebsiella pneumoniae isolate Kp7A expressing beta-lactamase OXA-48 by Etest method; summary of the method: as §2
[23] = tested on: Escherichia coli; experiment: Antimicrobial activity against Escherichia coli isolate J53 harboring pI-1 containing beta-lactamase OXA-48 located within transposon Tn1999.2 by Etest method; summary of the method: as §1
[24] = tested on: Klebsiella pneumoniae; experiment: Antimicrobial activity against Klebsiella pneumoniae isolate KpI-2 expressing beta-lactamase OXA-48 and CTX-M-15 by Etest method
[25] = tested on: Klebsiella pneumoniae; experiment: Antimicrobial activity against Klebsiella pneumoniae isolate KpL expressing beta-lactamase OXA-48 by Etest method
[26] = tested on: Klebsiella pneumoniae; experiment: Antimicrobial activity against Klebsiella pneumoniae isolate Kp4A expressing beta-lactamase OXA-48 and CTX-M-15 by Etest method
[27] = tested on: Klebsiella pneumoniae; experiment: Antimicrobial activity against Klebsiella pneumoniae isolate Kp6A expressing beta-lactamase OXA-48 and TEM-150 by Etest method
[28] = tested on: Escherichia coli; experiment: Antimicrobial activity against Escherichia coli isolate J53 harboring pBEL containing beta-lactamase OXA-48 located within transposon Tn1999.2 by Etest method; summary of the method: as §1
[29] = tested on: Escherichia coli; experiment: Antimicrobial activity against Escherichia coli isolate J53 harboring pCF containing beta-lactamase OXA-48 located within transposon Tn1999 by Etest method; summary of the method: as §1
[30] = tested on: Escherichia coli; experiment: Antimicrobial activity against Escherichia coli isolate J53 harboring p6A containing beta-lactamase OXA-48 located within transposon Tn1999 by Etest method; summary of the method: as §1
[31] = tested on: Escherichia coli; experiment: Antimicrobial activity against Escherichia coli isolate J53 harboring p7A containing beta-lactamase OXA-48 located within transposon Tn1999 by Etest method; summary of the method: as §1
[32] = tested on: Escherichia coli; experiment: Antimicrobial activity against Escherichia coli isolate J53 harboring pE containing beta-lactamase OXA-48 located within transposon Tn1999.2 by Etest method; summary of the method: as §1
[33] = tested on: Enterobacter cloacae; experiment: Antimicrobial activity against Enterobacter cloacae isolate 2 expressing beta-lactamase OXA-48 and SHV-5 by Etest method
[34] = tested on: Escherichia coli; experiment: Antimicrobial activity against Escherichia coli isolate J53 harboring pL containing beta-lactamase OXA-48 located within transposon Tn1999.2 by Etest method; summary of the method: as §1
[35] = tested on: Escherichia coli; experiment: Antimicrobial activity against Escherichia coli isolate TOP10 harboring pPR containing beta-lactamase and TEM-101 by Etest method; summary of the method: as §3
[36] = tested on: Klebsiella pneumoniae; experiment: Antimicrobial activity against Klebsiella pneumoniae isolate Kp3A expressing beta-lactamase OXA-48 by Etest method; summary of the method: as §2
[37] = tested on: Escherichia coli; experiment: Antimicrobial activity against Escherichia coli isolate J53 harboring pEnc2 containing beta-lactamase OXA-48 located within transposon Tn1999 by Etest method; summary of the method: as §1
[38] = tested on: Klebsiella pneumoniae; experiment: Antimicrobial activity against Klebsiella pneumoniae isolate Kp11978 expressing beta-lactamase OXA-48, SHV-2a and TEM-1 by Etest method

SMILES | MIC [1] [µg/mL] | MIC [2] [µg/mL] | MIC [3] [µg/mL] | MIC [4] [µg/mL] | MIC [5] [µg/mL] | MIC [6] [µg/mL] | MIC [7] [µg/mL] | MIC [8] [µg/mL] | MIC [9] [µg/mL] | MIC [10] [µg/mL] | MIC [11] [µg/mL] | MIC [12] [µg/mL] | MIC [13] [µg/mL] | MIC [14] [µg/mL] | MIC [15] [µg/mL] | MIC [16] [µg/mL] | MIC [17] [µg/mL] | MIC [18] [µg/mL] | MIC [19] [µg/mL] | MIC [20] [µg/mL] | other results
CC(C)(O/N=C(\C(=O)N[C@@H]1C(=O)N2C(C(=O)[O-])=C(C[n+]3ccccc3)CS[C@H]12)c1csc(N)n1)C(=O)O [CEFTAZIDIME] | 0.12 (≈ 0.22 µM) | 0.12 (≈ 0.22 µM) | 0.12 (≈ 0.22 µM) | 0.75 (≈ 1.37 µM) | 512 (≈ 937 µM) | 1 (≈ 1.83 µM) | > 512 | 512 (≈ 937 µM) | 0.06 (≈ 0.11 µM) | 512 (≈ 937 µM) | > 512 | 512 (≈ 937 µM) | 0.75 (≈ 1.37 µM) | 512 (≈ 937 µM) | 0.25 (≈ 0.457 µM) | 0.12 (≈ 0.22 µM) | 0.12 (≈ 0.22 µM) | 512 (≈ 937 µM) | 0.12 (≈ 0.22 µM) | 0.06 (≈ 0.11 µM) | MIC [21]: 1 µg/mL (≈ 1.83 µM); MIC [22]: 0.12 µg/mL (≈ 0.22 µM); MIC [23]: 0.12 µg/mL (≈ 0.22 µM); MIC [24]: 512 µg/mL (≈ 937 µM); MIC [25]: 0.75 µg/mL (≈ 1.37 µM); MIC [26]: 512 µg/mL (≈ 937 µM); MIC [27]: 512 µg/mL (≈ 937 µM); MIC [28]: 0.75 µg/mL (≈ 1.37 µM); MIC [29]: 0.75 µg/mL (≈ 1.37 µM); MIC [30]: 0.12 µg/mL (≈ 0.22 µM); MIC [31]: 0.12 µg/mL (≈ 0.22 µM); MIC [32]: 0.12 µg/mL (≈ 0.22 µM); MIC [33]: 32 µg/mL (≈ 58.5 µM); MIC [34]: 0.75 µg/mL (≈ 1.37 µM); MIC [35]: 512 µg/mL (≈ 937 µM); MIC [36]: 0.25 µg/mL (≈ 0.457 µM); MIC [37]: 0.75 µg/mL (≈ 1.37 µM); MIC [38]: 512 µg/mL (≈ 937 µM)
CO/N=C(\C(=O)N[C@@H]1C(=O)N2C(C(=O)O)=C(COC(C)=O)CS[C@H]12)c1csc(N)n1 [CEFOTAXIME] | 0.12 (≈ 0.263 µM) | 0.06 (≈ 0.132 µM) | 0.5 (≈ 1.1 µM) | 0.12 (≈ 0.263 µM) | 64 (≈ 141 µM) | 0.12 (≈ 0.263 µM) | > 512 | 64 (≈ 141 µM) | 0.06 (≈ 0.132 µM) | 64 (≈ 141 µM) | > 512 | 64 (≈ 141 µM) | 0.25 (≈ 0.549 µM) | 64 (≈ 141 µM) | 0.5 (≈ 1.1 µM) | 0.12 (≈ 0.263 µM) | 0.12 (≈ 0.263 µM) | 64 (≈ 141 µM) | 0.5 (≈ 1.1 µM) | 0.06 (≈ 0.132 µM) | MIC [21]: 0.5 µg/mL (≈ 1.1 µM); MIC [22]: 0.5 µg/mL (≈ 1.1 µM); MIC [23]: 0.12 µg/mL (≈ 0.263 µM); MIC [24]: 64 µg/mL (≈ 141 µM); MIC [25]: 1.5 µg/mL (≈ 3.29 µM); MIC [26]: 64 µg/mL (≈ 141 µM); MIC [27]: 64 µg/mL (≈ 141 µM); MIC [28]: 0.12 µg/mL (≈ 0.263 µM); MIC [29]: 0.12 µg/mL (≈ 0.263 µM); MIC [30]: 0.12 µg/mL (≈ 0.263 µM); MIC [31]: 0.5 µg/mL (≈ 1.1 µM); MIC [32]: 0.12 µg/mL (≈ 0.263 µM); MIC [33]: 512 µg/mL (≈ 1120 µM); MIC [34]: 0.25 µg/mL (≈ 0.549 µM); MIC [35]: 32 µg/mL (≈ 70.3 µM); MIC [36]: 1 µg/mL (≈ 2.2 µM); MIC [37]: 0.25 µg/mL (≈ 0.549 µM); MIC [38]: 64 µg/mL (≈ 141 µM)
CO[C@@]1(NC(=O)Cc2cccs2)C(=O)N2C(C(=O)O)=C(COC(N)=O)CS[C@@H]21 [CEFOXITIN] | 2 (≈ 4.68 µM) | 2 (≈ 4.68 µM) | 128 (≈ 299 µM) | 2 (≈ 4.68 µM) | 128 (≈ 299 µM) | 2 (≈ 4.68 µM) | 128 (≈ 299 µM) | 128 (≈ 299 µM) | 2 (≈ 4.68 µM) | 128 (≈ 299 µM) | > 512 | 128 (≈ 299 µM) | 2 (≈ 4.68 µM) | 128 (≈ 299 µM) | 2 (≈ 4.68 µM) | 2 (≈ 4.68 µM) | 2 (≈ 4.68 µM) | 128 (≈ 299 µM) | 2 (≈ 4.68 µM) | 4 (≈ 9.36 µM) | MIC [21]: 4 µg/mL (≈ 9.36 µM); MIC [22]: 128 µg/mL (≈ 299 µM); MIC [23]: 2 µg/mL (≈ 4.68 µM); MIC [24]: 128 µg/mL (≈ 299 µM); MIC [25]: 8 µg/mL (≈ 18.7 µM); MIC [26]: 128 µg/mL (≈ 299 µM); MIC [27]: 128 µg/mL (≈ 299 µM); MIC [28]: 2 µg/mL (≈ 4.68 µM); MIC [29]: 2 µg/mL (≈ 4.68 µM); MIC [30]: 2 µg/mL (≈ 4.68 µM); MIC [31]: 2 µg/mL (≈ 4.68 µM); MIC [32]: 2 µg/mL (≈ 4.68 µM); MIC [33]: 512 µg/mL (≈ 1200 µM); MIC [34]: 2 µg/mL (≈ 4.68 µM); MIC [35]: 4 µg/mL (≈ 9.36 µM); MIC [36]: 2 µg/mL (≈ 4.68 µM); MIC [37]: 2 µg/mL (≈ 4.68 µM); MIC [38]: 128 µg/mL (≈ 299 µM)
